According to publication PMC3098311 (Nature, 2011):
Entries after “also recorded” stand apart in the source; their conditions may differ. Where a SMILES comes first, the peptide text is derived from it. [ ]: non-standard residue; d: D form. Tyr(3-I) = N[C@@H](Cc1ccc(O)c(I)c1)C(=O)O; Hyp = O=C(O)[C@@H]1C[C@@H](O)CN1

Tests used:
FLS2 [1] = biological target: T1, FLS2 (Arabidopsis thaliana, UniProt Q9FL28); experiment: Direct binding assay, saturation and specific binding of ^125I-Tyr-CLV3p
In short: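 HA-tagged FLS2 was expressed for 6 h in fls2 mesophyll protoplasts (2.5 × 10^5 cells). Pelleted extract (50 μg total protein) was in pH 5.8 MES/KOH binding buffer with MgCl2, NaCl and DTT. Extract was incubated with 100 fmol 125I-Tyr-CLV3p, with or without unlabeled Tyr-CLV3p, for 30 min on ice. Bound label was collected on BSA-blocked glass-fibre filters and gamma-counted. Specific binding = total minus non-specific (10–20 μM unlabeled). Kd came from saturation/Scatchard nonlinear regression and sites per cell from Bmax; s.d., n=3.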

FLS2 [2] = biological target: T1, FLS2; experiment: Binding competition analysis with unlabeled peptides; settings: unlabeled peptide; ^125I-Tyr-CLV3p 1 nM; 30 min on ice; non-specific binding with 10 μM unlabeled Tyr-CLV3p; n=3
In short: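 FLS2-HA expressed for 6 h in fls2 mesophyll protoplasts (2.5 × 10^5 cells); pellet from vortexed, iced and 10,000 ×g-spun extract in 25 mM MES/KOH pH 5.8, 3 mM MgCl2, 10 mM NaCl (50 μg protein). Incubated 30 min on ice with 100 fmol 125I-Tyr-CLV3p ± unlabeled competitor; blocked glass-fibre filtration, cold wash, gamma counting; specific = total − nonspecific (10–20 μM unlabeled); non-linear regression.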

FLS2-BAK1 interaction = FLS2-BAK1 interaction (Arabidopsis thaliana, UniProt Q94F62+Q9FL28); experiment: FLS2-BAK1 interaction by co-IP in protoplasts; type: cell-based; settings: for block of flg22- and CLV3p-triggered FLS2-BAK1 interaction: antagonist peptide at 50 μM
In short: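 Mesophyll protoplasts came from 4-week soil-grown plants (23°C, 12 h/12 h). They were co-transfected with FLS2-HA and BAK1-FLAG and incubated for 6 h at room temperature. Cells were then exposed to flg22 (1, 10 nM), CLV3p (1 μM) or CLE40p (1 μM) for 10 min. Complexes were immunoprecipitated with anti-FLAG and detected with anti-HA on immunoblot.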

Arabidopsis seedlings = experiment: Seedling growth inhibition analysis; type: in vivo; settings: for root growth: WT seedlings, flg22 1, 10 nM, CLV3p 1 μM or CLE40p 1 μM
In short: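 Col-0, fls2, Ler, fls2-24 and clv2-1 seedlings were grown in 6-well plates in liquid 0.5× MS, 0.5% sucrose, pH 5.8. Treatment was flg22 (1, 10 nM) or CLV3p (1 μM), and growth was assessed after 6 or 8 days.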

SAM = experiment: Assay for CLV3p-mediated SAM arrest; type: in vivo, Arabidopsis; settings: 1 μM peptide in liquid medium
In short: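 Col-0 and fls2 seeds, twenty per dish, grown in liquid 0.5× MS with 0.5% sucrose (pH 5.8), with or without 1 μM CLV3p. SAMs were cut, fixed overnight at 4°C in 4% paraformaldehyde/4% DMSO, eosin-stained and paraffin-embedded. Sections of 8 μm were Giemsa-stained (0.1%, 5 min) and imaged by light microscopy.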

pWUS::GUS = pWUS::GUS reporter staining in the SAM; type: in vivo, Arabidopsis; settings: seedlings grown 8 days with 1 μM peptide
In short: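 pWUS::GUS seedlings were grown 8 days in liquid 0.5× MS/0.5% sucrose with or without 1 μM CLV3p, ΔCLV3p or flg22. They were fixed in 90% cold acetone for 20 min. Seedlings were vacuum-infiltrated with pH 7.0 phosphate buffer containing ferro/ferricyanide, Triton X-100, EDTA and 1 mM X-Gluc, then held 3 h at 37°C. Samples were dehydrated to 70% ethanol and imaged under a stereomicroscope.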

FRK1, WRKY29 and WRKY30 = experiment: qRT-PCR of flg22 early marker genes in protoplasts; type: cell-based, Arabidopsis; settings: peptides for 1 h, 1 μM CLV3p, 1 μM CLE40p, n=3
In short: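 Mesophyll protoplasts were treated with peptides for 1 h. Total RNA was extracted with TRIzol, and cDNA was made from 1 μg RNA with M-MLV reverse transcriptase. SYBR green real-time PCR followed, with ACT2 as the control gene.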

endogenous MPK3 and MPK6 = experiment: In-gel kinase assay of MAPK activation in mesophyll protoplasts; type: cell-based, Arabidopsis
WUS = experiment: qRT-PCR of WUS in isolated SAM tissues; type: in vivo, Arabidopsis; settings: 1 μM CLV3p for 1 h; WT and mutant seedlings; n=3
In short: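 Seedlings grew 8 days in liquid 0.5× MS, 0.5% sucrose, pH 5.8, then got 1 h peptide treatment (1 nM or 1 μM). SAM tissues were harvested after snap-freezing in liquid nitrogen, and RNA was TRIzol-extracted. SYBR Green real-time qRT-PCR used ACT2 as the control gene.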

[3] = system: FRK1, WRKY29, WRKY30, MYB15, MYB51 and PEP3; experiment: qRT-PCR of immune marker genes in isolated SAM tissues; type: in vivo, Arabidopsis; settings: n=3

Chain of FLS2-BAK1 interaction (Q9FL28 24-1173): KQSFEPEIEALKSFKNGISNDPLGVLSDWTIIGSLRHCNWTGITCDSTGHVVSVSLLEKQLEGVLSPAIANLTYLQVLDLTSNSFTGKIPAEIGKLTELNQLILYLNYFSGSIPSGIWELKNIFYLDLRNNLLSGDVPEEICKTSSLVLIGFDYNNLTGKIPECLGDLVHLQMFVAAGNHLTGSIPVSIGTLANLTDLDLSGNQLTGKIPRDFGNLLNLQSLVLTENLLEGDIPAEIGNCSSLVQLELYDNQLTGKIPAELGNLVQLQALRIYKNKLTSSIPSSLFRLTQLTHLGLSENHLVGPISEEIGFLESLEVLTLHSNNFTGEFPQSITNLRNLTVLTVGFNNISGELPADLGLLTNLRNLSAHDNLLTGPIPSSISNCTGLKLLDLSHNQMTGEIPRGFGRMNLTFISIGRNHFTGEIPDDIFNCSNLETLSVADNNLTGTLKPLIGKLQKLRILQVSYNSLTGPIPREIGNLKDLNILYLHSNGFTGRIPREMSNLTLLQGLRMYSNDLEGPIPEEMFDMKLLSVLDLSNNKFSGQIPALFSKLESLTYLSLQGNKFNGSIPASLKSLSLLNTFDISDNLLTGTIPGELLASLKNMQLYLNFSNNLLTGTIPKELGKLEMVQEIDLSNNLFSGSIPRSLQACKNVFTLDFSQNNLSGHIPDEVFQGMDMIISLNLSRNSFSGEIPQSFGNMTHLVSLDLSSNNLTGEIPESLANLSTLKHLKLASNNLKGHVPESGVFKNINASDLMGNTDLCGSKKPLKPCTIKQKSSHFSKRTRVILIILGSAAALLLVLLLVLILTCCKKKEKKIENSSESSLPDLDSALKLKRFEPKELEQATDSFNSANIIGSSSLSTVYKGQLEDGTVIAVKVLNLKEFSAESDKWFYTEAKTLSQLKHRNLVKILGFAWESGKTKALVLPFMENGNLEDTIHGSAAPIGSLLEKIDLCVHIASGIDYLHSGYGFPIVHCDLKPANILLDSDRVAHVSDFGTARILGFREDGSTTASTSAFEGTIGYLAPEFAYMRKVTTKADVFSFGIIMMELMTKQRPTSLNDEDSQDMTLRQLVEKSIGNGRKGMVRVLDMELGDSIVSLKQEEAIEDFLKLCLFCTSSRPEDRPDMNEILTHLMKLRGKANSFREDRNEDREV
Chain of FLS2-BAK1 interaction (Q94F62 26-615 partner): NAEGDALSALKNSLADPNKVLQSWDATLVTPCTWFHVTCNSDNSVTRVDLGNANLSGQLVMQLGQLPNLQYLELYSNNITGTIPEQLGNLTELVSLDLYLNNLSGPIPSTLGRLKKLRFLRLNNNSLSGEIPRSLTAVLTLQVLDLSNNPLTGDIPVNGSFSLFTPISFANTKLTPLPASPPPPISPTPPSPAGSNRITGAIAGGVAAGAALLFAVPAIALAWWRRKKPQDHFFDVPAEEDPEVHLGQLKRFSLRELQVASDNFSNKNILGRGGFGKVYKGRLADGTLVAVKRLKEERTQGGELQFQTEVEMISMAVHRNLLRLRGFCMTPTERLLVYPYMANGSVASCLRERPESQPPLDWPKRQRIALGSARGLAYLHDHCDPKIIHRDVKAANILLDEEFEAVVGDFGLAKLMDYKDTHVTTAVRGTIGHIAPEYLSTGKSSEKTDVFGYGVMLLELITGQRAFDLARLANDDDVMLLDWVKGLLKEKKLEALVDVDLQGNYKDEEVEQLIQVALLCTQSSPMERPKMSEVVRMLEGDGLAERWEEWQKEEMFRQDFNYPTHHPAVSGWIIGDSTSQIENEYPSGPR
T1 sequence (Q9FL28 24-1173): as the sequence (Q9FL28 24-1173) above

## CC(C)C[C@H](NC(=O)[C@@H]1CCCN1C(=O)[C@H](CC(=O)O)NC(=O)[C@@H]1C[C@@H](O)CN1C(=O)CNC(=O)[C@H](CO)NC(=O)[C@@H]1C[C@@H](O)CN1C(=O)[C@@H](NC(=O)[C@@H](NC(=O)[C@H](CCCNC(=N)N)NC(=O)[C@@H](N)Cc1ccc(O)c(I)c1)[C@@H](C)O)C(C)C)C(=O)N[C@@H](Cc1c[nH]cn1)C(=O)N[C@@H](Cc1c[nH]cn1)C(=O)O [^125I-Tyr-CLV3p] (H-[Tyr(3-I)]RTV[Hyp]SG[Hyp]DPLHH-OH; N-terminus and C-terminus assumed)
FLS2 [1]
  Kd: 34.7 nM
FLS2 [1]; estimated from Bmax and 50 ug protein from 2.5 × 10^5 cells, total cell extracts
  binding sites per cell: 6.36 × 10^4 binding sites per cell
FLS2 [1]; wild-type FLS2 expressed in null fls2 protoplasts, non-specific binding with 20 μM unlabeled Tyr-CLV3p, n=3
  specific binding of ^125I-Tyr-CLV3p: showed specific binding; also recorded: specifically binds to FLS2

## QRLSTGSRINSAKDDAAGLQ [flg22-Δ2]
FLS2 [2]
  competition with ^125I-Tyr-CLV3p for specific binding to FLS2: could be competed
FLS2-BAK1 interaction
  block of flg22- and CLV3p-triggered FLS2-BAK1 interaction: effectively competed with and blocked flg22 and CLV3p signalling
FLS2-BAK1 interaction; listed as Flg22-Δ2
  block of flg22- and CLV3p-triggered FLS2-BAK1 interaction: blocks CLV3p and flg22 signalling

## RQVP^hTGSDPLHH [CLE40p, reference compound]
Arabidopsis seedlings; 6 or 8 days
  root growth: root growth inhibition
SAM
  SAM growth arrest: triggered the growth arrest of SAM
pWUS::GUS
  repression of pWUS::GUS reporter: repression of WUSCHEL (WUS)
FRK1, WRKY29 and WRKY30
  flg22 early marker gene activation: did not promote

## RTVP^hSGP^hDPLH [ΔCLV3p]
Endogenous MPK3 and MPK6; Fig. 1a, data not shown
  activating or blocking FLS2 signalling: ineffective in activating or blocking FLS2 signalling

## RTVP^hSGP^hDPLHH [CLV3p]
WUS
  repression of WUS in the SAM: only in the SAM of WT and fls2-24, but not clv1-1 and clv2-1
FLS2 [2]
  competition with ^125I-Tyr-CLV3p for specific binding to FLS2: could be competed
Arabidopsis seedlings; Col-0 and Ler WT seedlings, flg22 1, 10 nM or CLV3p 1 μM, 6 or 8 days
  shoot growth: did not inhibit shoot growth
Arabidopsis seedlings; 6 or 8 days
  root growth: caused stronger root growth arrest
Arabidopsis seedlings; clv2-1 seedlings, CLV3p 1 μM
  root growth arrest in the clv2-1 mutant: abolished
Arabidopsis seedlings; fls2 and fls2-24 seedlings, flg22 1, 10 nM or CLV3p 1 μM
  growth effect in two independent fls2 mutants: retained
SAM
  SAM growth arrest: very active in triggering the typical SAM arrest; also recorded: suppresses the SAM in Col-0 and fls2 plants
Endogenous MPK3 and MPK6; protoplasts, 1 μM CLV3p, 1 μM ΔCLV3p or 100 nM flg22 for 10 min
  MAPK activation: activated similar MAPK activities
FLS2-BAK1 interaction; CLV3p, 10 min
  concentration of equal potency in peptide titration, FLS2 and BAK1 co-IP: 1000 nM
pWUS::GUS
  repression of pWUS::GUS reporter: repression of a sensitive pWUS::GUS reporter; also recorded: represses pWUS::GUS expression
[3]; 1 nM flg22 or 1 μM CLV3p for 1 h, WT and mutant seedlings
  immune marker gene activation in the SAM: in WT, clv1-1, clv2-1 but not fls2-24
[3]; clv3-2 seedlings treated with 0-100 nM CLV3p for 1 h
  exogenous CLV3p needed for complementation of clv3-2 for immune marker gene expression in the SAM: nM range
FRK1, WRKY29 and WRKY30
  flg22 early marker gene activation: activated similar early marker genes; also recorded: triggers flg22 marker gene activation

## YRTVP^hSGP^hDPLHH [Tyr-CLV3p]
FLS2 [2]
  competition with ^125I-Tyr-CLV3p for specific binding to FLS2: could be competed
